Laboratory results as given in ChEMBL document CHEMBL2010643 (Bioorg Med Chem Lett, 2012).
Activity calls are given as the source filed them. The rule behind the calls is not given here.

How the values were obtained:
[1] = target: Serine/threonine-protein kinase pim-1 (Homo sapiens) (UniProt P11309); test: Inhibition of PIM1 assessed as residual activity at 10 uM relative to control
[2] = Inhibition of CK1 assessed as residual activity at 1 uM relative to control
[3] = target: Receptor-interacting serine/threonine-protein kinase 2 (Homo sapiens) (UniProt O43353); test: Inhibition of RIPK2 assessed as residual activity at 1 uM relative to control
[4] = target: Leucine-rich repeat serine/threonine-protein kinase 2 (Mus musculus) (UniProt Q5S006); test: Inhibition of wild type LRRK2 phosphorylation at Ser935 in mouse 3T3 cells after 90 mins by Western blot analysis; assay type: cell-based
Chain of Leucine-rich repeat serine/threonine-protein kinase 2 (Mus musculus) (Q5S006 whole entry): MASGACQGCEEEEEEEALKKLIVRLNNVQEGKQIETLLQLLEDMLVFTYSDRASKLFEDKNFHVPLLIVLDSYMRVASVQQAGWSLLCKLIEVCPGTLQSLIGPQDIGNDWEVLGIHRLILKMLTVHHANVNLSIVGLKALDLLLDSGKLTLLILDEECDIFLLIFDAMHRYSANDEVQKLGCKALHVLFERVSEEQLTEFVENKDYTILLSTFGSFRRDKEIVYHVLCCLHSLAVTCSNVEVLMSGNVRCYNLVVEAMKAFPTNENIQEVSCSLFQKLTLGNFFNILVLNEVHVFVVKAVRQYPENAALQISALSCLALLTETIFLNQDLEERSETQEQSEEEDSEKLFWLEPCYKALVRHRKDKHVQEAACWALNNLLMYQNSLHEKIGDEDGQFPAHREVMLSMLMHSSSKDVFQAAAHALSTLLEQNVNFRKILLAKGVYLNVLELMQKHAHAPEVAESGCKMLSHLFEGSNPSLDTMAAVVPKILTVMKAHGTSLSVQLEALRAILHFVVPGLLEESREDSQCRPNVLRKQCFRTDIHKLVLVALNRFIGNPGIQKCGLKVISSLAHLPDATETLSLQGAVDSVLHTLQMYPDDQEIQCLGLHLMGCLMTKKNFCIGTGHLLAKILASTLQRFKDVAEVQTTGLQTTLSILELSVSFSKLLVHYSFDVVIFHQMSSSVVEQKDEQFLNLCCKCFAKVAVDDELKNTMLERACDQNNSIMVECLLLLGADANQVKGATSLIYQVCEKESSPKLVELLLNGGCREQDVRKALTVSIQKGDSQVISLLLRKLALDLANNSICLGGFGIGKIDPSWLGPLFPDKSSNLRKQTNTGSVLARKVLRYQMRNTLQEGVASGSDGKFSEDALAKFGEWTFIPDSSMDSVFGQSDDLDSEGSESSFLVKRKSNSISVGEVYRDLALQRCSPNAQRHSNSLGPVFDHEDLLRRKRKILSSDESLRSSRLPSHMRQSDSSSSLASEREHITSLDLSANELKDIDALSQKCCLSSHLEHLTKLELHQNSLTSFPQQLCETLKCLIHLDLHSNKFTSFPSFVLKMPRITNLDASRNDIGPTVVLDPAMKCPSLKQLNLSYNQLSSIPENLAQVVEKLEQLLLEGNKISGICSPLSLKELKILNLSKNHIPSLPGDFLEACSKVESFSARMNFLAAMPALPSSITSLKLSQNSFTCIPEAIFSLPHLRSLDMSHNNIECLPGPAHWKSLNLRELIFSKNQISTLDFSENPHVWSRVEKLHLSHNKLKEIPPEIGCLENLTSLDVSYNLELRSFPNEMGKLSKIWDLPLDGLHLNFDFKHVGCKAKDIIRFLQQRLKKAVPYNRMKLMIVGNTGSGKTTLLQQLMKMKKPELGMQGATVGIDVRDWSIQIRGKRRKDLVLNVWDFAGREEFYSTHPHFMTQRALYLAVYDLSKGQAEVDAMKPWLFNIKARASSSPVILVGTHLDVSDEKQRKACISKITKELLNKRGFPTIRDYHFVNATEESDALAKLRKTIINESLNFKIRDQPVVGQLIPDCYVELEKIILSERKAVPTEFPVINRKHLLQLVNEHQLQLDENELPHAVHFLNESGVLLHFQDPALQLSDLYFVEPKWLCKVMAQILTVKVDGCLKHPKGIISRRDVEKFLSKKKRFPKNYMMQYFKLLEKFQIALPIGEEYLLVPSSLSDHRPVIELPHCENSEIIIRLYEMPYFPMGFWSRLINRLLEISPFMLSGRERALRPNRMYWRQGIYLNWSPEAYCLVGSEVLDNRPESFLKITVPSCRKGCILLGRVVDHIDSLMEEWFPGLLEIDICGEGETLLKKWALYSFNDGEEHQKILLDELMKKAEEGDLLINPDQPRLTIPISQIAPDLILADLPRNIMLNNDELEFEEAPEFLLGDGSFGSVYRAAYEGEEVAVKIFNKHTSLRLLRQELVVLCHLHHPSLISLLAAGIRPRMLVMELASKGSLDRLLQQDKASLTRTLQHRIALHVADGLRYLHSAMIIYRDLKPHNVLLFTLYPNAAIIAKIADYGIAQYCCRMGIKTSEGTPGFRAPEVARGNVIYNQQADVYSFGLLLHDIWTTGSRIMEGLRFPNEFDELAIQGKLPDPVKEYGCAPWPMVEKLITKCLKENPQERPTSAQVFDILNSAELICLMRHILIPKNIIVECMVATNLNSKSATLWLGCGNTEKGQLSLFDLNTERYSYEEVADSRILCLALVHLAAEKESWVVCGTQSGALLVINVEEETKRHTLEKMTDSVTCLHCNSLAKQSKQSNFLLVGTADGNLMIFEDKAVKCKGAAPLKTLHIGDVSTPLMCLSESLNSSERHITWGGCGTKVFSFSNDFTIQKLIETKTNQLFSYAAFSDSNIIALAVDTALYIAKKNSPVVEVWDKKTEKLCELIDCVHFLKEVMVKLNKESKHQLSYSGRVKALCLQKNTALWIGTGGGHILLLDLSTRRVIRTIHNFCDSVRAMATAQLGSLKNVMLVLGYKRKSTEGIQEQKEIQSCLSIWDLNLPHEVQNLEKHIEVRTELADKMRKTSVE
Method in brief: (§1)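 Mouse Swiss 3T3 cells treated with DMSO or increasing inhibitor concentrations for 90 min. Endogenous LRRK2 in lysates immunoblotted with purified phospho-specific antibodies to Ser910 and Ser935 and with a total LRRK2 antibody. Blots done in duplicate, representative of at least two independent experiments.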

[5] = target: Receptor tyrosine-protein kinase erbB-4 (Homo sapiens) (UniProt Q15303); test: Inhibition of HER4 assessed as residual activity at 1 uM relative to control
Method in brief: (§2)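 Standard radioactivity-based enzymatic assays were run across a 124-kinase panel (Dundee profiling), with compound at 1 µM. Kinase activity was expressed relative to control.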

[6] = target: Serine/threonine-protein kinase STK11 (Homo sapiens) (UniProt Q15831); test: Inhibition of LKB1 assessed as residual activity at 10 uM relative to control
Chain of Serine/threonine-protein kinase STK11 (Homo sapiens) (Q15831 whole entry): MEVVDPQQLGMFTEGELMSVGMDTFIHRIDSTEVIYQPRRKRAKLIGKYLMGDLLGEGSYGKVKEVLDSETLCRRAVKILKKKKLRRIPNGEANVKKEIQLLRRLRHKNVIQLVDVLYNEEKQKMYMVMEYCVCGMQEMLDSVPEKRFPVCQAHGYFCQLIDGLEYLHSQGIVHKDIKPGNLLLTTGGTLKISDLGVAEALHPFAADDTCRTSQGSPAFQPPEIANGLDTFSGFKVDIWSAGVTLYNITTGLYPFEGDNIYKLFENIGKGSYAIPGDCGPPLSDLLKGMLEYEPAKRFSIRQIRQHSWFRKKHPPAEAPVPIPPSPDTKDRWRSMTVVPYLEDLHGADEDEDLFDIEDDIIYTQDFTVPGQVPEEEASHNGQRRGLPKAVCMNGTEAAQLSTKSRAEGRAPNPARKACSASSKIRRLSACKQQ

Mus musculus [7] = test: Inhibition of LRRK2 phosphorylation at Ser935 in C57BL/6 mouse kidney at 10 mg/kg, po administered for 8 hrs followed by 2 hrs dosing; assay type: functional, organism-based; design: dose 10 mg/kg
Method in brief: (§3)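 Mice were dosed by oral gavage at 10 or 50 mg/kg. Brain, spleen and kidney were collected. Endogenous LRRK2 was resolved by SDS–PAGE and blotted with phospho-specific antibodies to Ser910 and Ser935 and with an antibody to total LRRK2.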

[8] = target: Cyclin-dependent kinase 2/cyclin A (Homo sapiens) (UniProt P24941+P20248+P78396); test: Inhibition of CDK2-Cyclin A assessed as residual activity at 10 uM relative to control; assay type: protein-complex assay
Mus musculus [9] = test: Inhibition of LRRK2 phosphorylation at Ser935 in C57BL/6 mouse spleen at 50 mg/kg, po administered for 8 hrs followed by 2 hrs dosing; assay type: functional, organism-based; design: dose 50 mg/kg; method in brief: as §3
[10] = target: Dual specificity mitogen-activated protein kinase kinase 6 (Homo sapiens) (UniProt P52564); test: Inhibition of MKK6 assessed as residual activity at 10 uM relative to control
Chain of Dual specificity mitogen-activated protein kinase kinase 6 (Homo sapiens) (P52564 whole entry): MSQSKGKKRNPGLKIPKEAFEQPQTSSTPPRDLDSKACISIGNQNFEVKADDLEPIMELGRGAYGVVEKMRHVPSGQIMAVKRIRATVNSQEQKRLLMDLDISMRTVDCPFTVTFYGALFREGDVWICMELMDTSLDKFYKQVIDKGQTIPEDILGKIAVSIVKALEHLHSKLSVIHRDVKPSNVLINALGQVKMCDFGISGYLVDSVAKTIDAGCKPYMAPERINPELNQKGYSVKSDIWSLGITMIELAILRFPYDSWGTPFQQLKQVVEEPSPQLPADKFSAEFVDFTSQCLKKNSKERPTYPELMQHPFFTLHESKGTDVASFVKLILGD

[11] = target: Serine/threonine-protein kinase PAK 4 (Homo sapiens) (UniProt O96013); test: Inhibition of PAK4 assessed as residual activity at 1 uM relative to control
[12] = target: Dual specificity mitogen-activated protein kinase kinase 6 (Homo sapiens) (UniProt P52564); test: Inhibition of MKK6 assessed as residual activity at 1 uM relative to control
[13] = target: Serine/threonine-protein kinase PLK1 (Homo sapiens) (UniProt P53350); test: Inhibition of PLK1 assessed as residual activity at 1 uM relative to control
[14] = target: Tyrosine-protein kinase BTK (Homo sapiens) (UniProt Q06187); test: Inhibition of BTK assessed as residual activity at 10 uM relative to control
Mus musculus [15] = test: Inhibition of LRRK2 phosphorylation at Ser910 in C57BL/6 mouse kidney at 50 mg/kg, po administered for 8 hrs followed by 2 hrs dosing; assay type: functional, organism-based; design: dose 50 mg/kg; method in brief: as §3
[16] = target: Dual specificity protein kinase TTK (Homo sapiens) (UniProt P33981); test: Inhibition of TTK assessed as residual activity at 10 uM relative to control
Chain of Dual specificity protein kinase TTK (Homo sapiens) (P33981 whole entry): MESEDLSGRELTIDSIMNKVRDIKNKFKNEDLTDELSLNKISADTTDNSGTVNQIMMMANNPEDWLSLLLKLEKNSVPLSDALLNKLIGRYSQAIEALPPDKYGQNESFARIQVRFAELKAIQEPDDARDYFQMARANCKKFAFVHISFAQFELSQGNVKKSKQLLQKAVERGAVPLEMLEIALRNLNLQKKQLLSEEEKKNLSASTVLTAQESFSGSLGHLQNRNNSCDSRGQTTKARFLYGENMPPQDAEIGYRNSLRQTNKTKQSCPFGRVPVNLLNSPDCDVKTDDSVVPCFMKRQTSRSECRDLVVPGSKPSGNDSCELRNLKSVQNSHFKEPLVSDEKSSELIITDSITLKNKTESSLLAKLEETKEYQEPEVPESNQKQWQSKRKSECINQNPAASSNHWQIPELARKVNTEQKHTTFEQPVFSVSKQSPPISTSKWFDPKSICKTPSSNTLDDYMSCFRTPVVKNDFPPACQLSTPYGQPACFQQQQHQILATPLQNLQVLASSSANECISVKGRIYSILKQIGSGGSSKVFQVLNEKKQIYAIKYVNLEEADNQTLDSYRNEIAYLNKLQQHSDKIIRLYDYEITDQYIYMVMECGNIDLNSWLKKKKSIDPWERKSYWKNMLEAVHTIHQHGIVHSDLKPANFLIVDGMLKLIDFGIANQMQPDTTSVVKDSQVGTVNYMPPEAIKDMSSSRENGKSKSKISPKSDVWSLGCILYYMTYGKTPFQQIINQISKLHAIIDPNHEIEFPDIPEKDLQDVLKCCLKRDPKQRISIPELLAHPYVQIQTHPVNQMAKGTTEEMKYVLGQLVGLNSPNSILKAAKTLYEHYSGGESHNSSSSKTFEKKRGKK
Method in brief: (§4)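 Radioactivity-based enzymatic kinase assays run across a 124-kinase profiling panel (Dundee), reporting the remaining kinase activity relative to a control.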

[17] = target: Angiopoietin-1 receptor (Homo sapiens) (UniProt Q02763); test: Inhibition of TIE2 assessed as residual activity at 1 uM relative to control
[18] = target: Ephrin type-A receptor 2 (Homo sapiens) (UniProt P29317); test: Inhibition of EPH-A2 assessed as residual activity at 1 uM relative to control; method in brief: as §2
[19] = target: Serine/threonine-protein kinase N2 (Homo sapiens) (UniProt Q16513); test: Inhibition of PRK2 assessed as residual activity at 1 uM relative to control
Mus musculus [20] = test: Inhibition of LRRK2 phosphorylation at Ser910 in C57BL/6 mouse spleen at 10 mg/kg, po administered for 8 hrs followed by 2 hrs dosing; assay type: functional, organism-based; design: dose 10 mg/kg; method in brief: as §3
[21] = target: Glycogen synthase kinase-3 beta (Homo sapiens) (UniProt P49841); test: Inhibition of GSK3b assessed as residual activity at 1 uM relative to control; method in brief: as §2
[22] = target: Serine/threonine-protein kinase 16 (Homo sapiens) (UniProt O75716); test: Inhibition of MPSK1 assessed as residual activity at 10 uM relative to control
Chain of Serine/threonine-protein kinase 16 (Homo sapiens) (O75716 whole entry): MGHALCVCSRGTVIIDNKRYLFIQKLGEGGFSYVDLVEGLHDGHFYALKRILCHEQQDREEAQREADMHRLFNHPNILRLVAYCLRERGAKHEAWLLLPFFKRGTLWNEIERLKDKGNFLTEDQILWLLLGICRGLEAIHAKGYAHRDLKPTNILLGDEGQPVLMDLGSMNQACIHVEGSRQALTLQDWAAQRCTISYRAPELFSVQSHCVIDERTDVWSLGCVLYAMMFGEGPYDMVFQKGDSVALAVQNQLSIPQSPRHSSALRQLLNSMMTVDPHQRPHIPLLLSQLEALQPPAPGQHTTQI

[23] = target: Leucine-rich repeat serine/threonine-protein kinase 2 (Homo sapiens, UniProt Q5S007); test: Inhibition of wild type LRRK2 phosphorylation at Ser935 in human lymphoblastoid cells at 0.03 to 3 uM after 90 mins by Western blot analysis; assay type: cell-based
Mus musculus [24] = test: Inhibition of LRRK2 phosphorylation at Ser910 in C57BL/6 mouse spleen at 50 mg/kg, po administered for 8 hrs followed by 2 hrs dosing; assay type: functional, organism-based; design: dose 50 mg/kg; method in brief: as §3
[25] = target: Serine/threonine-protein kinase pim-3 (Homo sapiens) (UniProt Q86V86); test: Inhibition of PIM3 assessed as residual activity at 10 uM relative to control
[26] = target: Dual specificity mitogen-activated protein kinase kinase 2 (Homo sapiens) (UniProt P36507); test: Inhibition of MKK2 assessed as residual activity at 1 uM relative to control
Chain of Dual specificity mitogen-activated protein kinase kinase 2 (Homo sapiens) (P36507 whole entry): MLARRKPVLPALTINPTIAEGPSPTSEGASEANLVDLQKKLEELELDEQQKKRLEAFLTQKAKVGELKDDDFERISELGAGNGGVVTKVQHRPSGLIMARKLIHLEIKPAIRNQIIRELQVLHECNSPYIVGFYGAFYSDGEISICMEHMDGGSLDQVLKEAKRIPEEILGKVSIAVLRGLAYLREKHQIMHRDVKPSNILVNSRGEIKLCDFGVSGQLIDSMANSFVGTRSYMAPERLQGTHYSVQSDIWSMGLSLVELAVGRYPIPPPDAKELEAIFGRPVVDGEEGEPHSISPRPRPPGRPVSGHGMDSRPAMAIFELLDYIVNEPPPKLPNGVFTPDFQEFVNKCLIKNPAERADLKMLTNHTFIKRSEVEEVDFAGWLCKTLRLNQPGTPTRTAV

[27] = target: Proto-oncogene tyrosine-protein kinase Src (Homo sapiens) (UniProt P12931); test: Inhibition of Src assessed as residual activity at 1 uM relative to control
[28] = target: Leucine-rich repeat serine/threonine-protein kinase 2 (Mus musculus) (UniProt Q5S006); test: Inhibition of wild type LRRK2 phosphorylation at Ser910 in mouse 3T3 cells after 90 mins by Western blot analysis; assay type: cell-based; method in brief: as §1
[29] = target: Dual specificity protein kinase TTK (Homo sapiens) (UniProt P33981); test: Inhibition of TTK assessed as residual activity at 1 uM relative to control; method in brief: as §4
[30] = target: Dual specificity mitogen-activated protein kinase kinase 2 (Homo sapiens) (UniProt P36507); test: Inhibition of MKK2 assessed as residual activity at 10 uM relative to control
[31] = system: Leucine-rich repeat serine/threonine-protein kinase 2 (Homo sapiens), Q5S007 [A2016T]; test: Inhibition of LRRK2 A2016T mutant phosphorylation at Ser910 expressed in HEK293 cells at 1 to 3 uM after 90 mins by immunoblot analysis; assay type: cell-based
[32] = Volume of distribution at steady state in Swiss albino mouse at 1 mg/kg, iv; assay type: ADME, organism-based; design: dose 1 mg/kg, route intravenous; settings: in vivo, read-out: Vdss
Method in brief: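 Male Swiss Albino mice given a single intravenous dose of 1 mg/kg (oral arm 10 mg/kg). Plasma and brain exposure measured, and steady-state volume of distribution derived from the plasma profile.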

[33] = Inhibition of CK2 assessed as residual activity at 1 uM relative to control

## COc1cc(N2CCC(N3CCN(C)CC3)CC2)ccc1Nc1ncc(Cl)c(Nc2ccccc2S(=O)(=O)C(C)C)n1 [TAE-684]
[1]
  Activity: 101%
[2]
  Activity: 102%
[3]
  Activity: 94%
[4]
  inhibition: Dose-dependent effect
[5]
  Activity: 36%
[6]
  Activity: 77%
Mus musculus [7]
  inhibition: Active
[8]
  Activity: 38%
Mus musculus [9]
  inhibition: Active
[10]
  Activity: 75%
[11]
  Activity: 75%
[12]
  Activity: 90%
[13]
  Activity: 38%
[14]
  Activity: 38%
Mus musculus [15]
  inhibition: Active
[16]
  Activity: 47%
[17]
  Activity: 18%
[18]
  Activity: 70%
[19]
  Activity: 51%
Mus musculus [20]
  inhibition: Active
[21]
  Activity: 104%
[22]
  Activity: 96%
[23]
  inhibition: Active
Mus musculus [24]
  inhibition: Active
[25]
  Activity: 104%
[26]
  Activity: 69%
[27]
  Activity: 44%
[28]
  inhibition: Dose-dependent effect
[29]
  Activity: 73%
[30]
  Activity: 30%
[31]
  inhibition: Active
[32]
  Vd: 14.5 L/kg
[33]
  Activity: 75%
